Results published in ChEMBL document CHEMBL5365527, “Structure-Guided Design of Nurr1 Agonists Derived from the Natural Ligand Dihydroxyindole” (J Med Chem, 2023).
The source made the active and inactive calls. The calls are words filed in the database; no cut-off is given here.

Experiments:
HEK-293T [1] = assay: Cytotoxicity against human HEK293T cells co-transfected with Gal4-fused human Nurr1 LBD and pFR-Luc/pRL-SV40 assessed as decrease in renilla luciferase activity at 100 uM incubated for 16 hrs by Dual-Glo luciferase assay relative to control
[2] = biological target: T1, Nuclear receptor subfamily 4 group A member 2 (Homo sapiens, UniProt P43354); assay: Binding affinity to Nurr1 LBD (unknown origin) assessed as dissociation constant by Isothermal titration calorimetry
[3] = biological target: T1, Nuclear receptor subfamily 4 group A member 2; assay: Agonist activity at Gal4-fused human Nurr1 LBD transfected in human HEK293T cells co-transfected with pFR-Luc/pRL-SV40 assessed as activation of luciferase activity incubated for 16 hrs by Dual-Glo luciferase assay
HEK293T [4] = assay: (§1) Agonist activity at Nurr1 LBD (unknown origin) transfected in human HEK293T cells co-transfected with pFR-Luc/pRL-SV40 assessed as maximum activation of luciferase activity at 1 uM incubated for 16 hrs in presence of 7-Chloro-N-{5-chloro-2-[2-(dimethylamino)ethoxy]phenyl}quinolin-4-amine by Gal4 hybrid reporter gene assay relative to control; format: cell-based; conditions: filed as agonist
Method in brief: (§2)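 Gal4–Nurr1 LBD hybrid reporter assay in HEK293T cells (DMEM high glucose, 10% FCS, 37 °C, 5% CO2), transiently transfected with pFA-CMV-hNurr1-LBD, pFR-Luc reporter and pRL-SV40 control. Treatment began 5 h after transfection, 16 h in Opti-MEM with 0.1% DMSO, read by dual luciferase. Firefly/Renilla ratio ×1000 gave RLU; fold activation taken vs untreated control. At least three independent experiments, each in duplicate.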

HEK293T [5] = assay: as §1, with “5-Chloro-N-{5-chloro-2-[2-(dimethylamino)ethoxy]phenyl}-1H-indole-6-carboxamide” for “7-Chloro-N-{5-chloro-2-[2-(dimethylamino)ethoxy]phenyl}quinolin-4-amine”; format: cell-based; conditions: filed as agonist
Method in brief: as §2

HEK-293T [6] = assay: Cytotoxicity against human HEK293T cells assessed as reduction in cell viability at 100 uM incubated for 24 hrs by WST-8 assay; format: toxicity, cell-based
Method in brief: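 HEK293T cells were seeded on collagen G-coated wells, 10,000 per well, and after 24 h exposed to compound in Opti-MEM with 0.1% DMSO for 24 h; 0.1% DMSO alone served as untreated control. Metabolic activity was read by WST-8 (10%, 4 h) absorbance at 450 nm. Four biologically independent repeats.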

[7] = biological target: T1, Nuclear receptor subfamily 4 group A member 2; assay: Binding affinity to Nurr1 LBD (unknown origin) at 200 uM by Isothermal titration calorimetry
[8] = biological target: Nuclear receptor subfamily 4 group A member 2 (Rattus norvegicus) (UniProt Q07917); assay: Agonist activity at Nurr1 in rat N27 cells assessed as increase in TH mRNA expression level at 30 to 100 uM incubated for 16 hrs by qPCR analysis; format: cell-based; conditions: filed as agonist, dose 30-100 µM
Method in brief: (§3)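 Rat N27 dopaminergic cells in RPMI 1640 with 10% FCS, switched to 0.2% FCS 7 h after seeding and held 24 h more. Stimulated 16 h with compound in 0.1% DMSO, with 0.1% DMSO as vehicle control. Total RNA was heat-linearized at 65 °C before reverse transcription. SYBR green qPCR ran 40 cycles with a melt curve. Target mRNA normalized to GAPDH by ΔCt, expressed relative to vehicle.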

[9] = biological target: Nuclear receptor subfamily 4 group A member 2 (Rattus norvegicus) (UniProt Q07917); assay: Agonist activity at Nurr1 in rat N27 cells assessed as increase in SOD1 mRNA expression level at 30 to 100 uM incubated for 16 hrs by qPCR analysis; format: cell-based; conditions: filed as agonist, dose 30-100 µM
Method in brief: as §3

[10] = biological target: Nuclear receptor subfamily 4 group A member 2 (Rattus norvegicus) (UniProt Q07917); assay: Agonist activity at Nurr1 in rat N27 cells assessed as increase in SOD2 mRNA expression level at 30 to 100 uM incubated for 16 hrs by qPCR analysis; format: cell-based; conditions: filed as agonist, dose 30-100 µM
Method in brief: as §3

[11] = biological target: Nuclear receptor subfamily 4 group A member 2 (Rattus norvegicus) (UniProt Q07917); assay: Agonist activity at Nurr1 in rat N27 cells assessed as increase in VMAT mRNA expression level at 30 to 100 uM incubated for 16 hrs by qPCR analysis; format: cell-based; conditions: filed as agonist, dose 30-100 µM
Method in brief: as §3

[12] = Glutathione reactivity at pH 7.4 assessed as compound remaining at 125 uM incubated upto 24 hrs by LC-UV-ESI-MS analysis; format: physicochemical; conditions: pH 7.4, 24 h
Method in brief: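 Compound (125 μM final) was shaken at 37 °C with 2.5 mM glutathione in PBS pH 7.4 (1% DMSO final). Aliquots at 0, 6, 18 and 24 h were diluted in mobile phase containing an internal standard. They were analyzed by reversed-phase LC with UV at 254 nm and positive ESI-MS in SIM mode. AUC was corrected to the internal standard. Run three times.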

T1 sequence (P43354 whole entry, the tested form may be a part): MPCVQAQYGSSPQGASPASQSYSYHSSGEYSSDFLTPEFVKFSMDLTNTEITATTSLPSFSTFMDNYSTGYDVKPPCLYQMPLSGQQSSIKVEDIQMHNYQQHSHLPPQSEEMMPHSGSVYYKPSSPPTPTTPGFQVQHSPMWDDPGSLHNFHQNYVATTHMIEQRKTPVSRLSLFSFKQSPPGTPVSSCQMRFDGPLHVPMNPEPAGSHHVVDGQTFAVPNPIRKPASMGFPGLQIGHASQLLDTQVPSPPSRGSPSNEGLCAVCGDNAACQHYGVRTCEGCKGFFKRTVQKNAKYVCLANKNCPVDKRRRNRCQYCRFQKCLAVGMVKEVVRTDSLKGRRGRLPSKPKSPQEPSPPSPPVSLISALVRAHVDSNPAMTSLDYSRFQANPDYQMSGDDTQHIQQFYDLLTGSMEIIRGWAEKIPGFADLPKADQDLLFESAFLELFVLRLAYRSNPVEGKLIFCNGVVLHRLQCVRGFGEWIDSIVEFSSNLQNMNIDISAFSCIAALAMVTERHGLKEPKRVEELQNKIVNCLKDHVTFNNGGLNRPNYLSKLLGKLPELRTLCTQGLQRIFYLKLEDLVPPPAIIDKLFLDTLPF
Sequence of Nuclear receptor subfamily 4 group A member 2 (Rattus norvegicus) (Q07917 whole entry): as the sequence (P43354 whole entry, the tested form may be a part) above, with T131S, P182R, E354D counted along it

Row | SMILES | Activity (HEK-293T [1]) | further results
1 | NCc1ccc2cc[nH]c2c1 | Non-Toxic | 
2 | O=C(Nc1ccccc1NCCCn1ccnc1)c1cc2[nH]ccc2cc1Cl | Non-Toxic | 
3 | NCc1cc(N)cc(C(F)(F)F)c1 | Non-Toxic | 
4 | CN1CCC(CNC(=O)c2cc3[nH]ccc3cc2Cl)(c2ccccc2)CC1 | Non-Toxic | 
5 | O=C(NCCC12CCCN1CCC2)c1cc2[nH]ccc2cc1Cl | Non-Toxic | 
6 | NCCc1c[nH]c2ccc(F)cc12 | Non-Toxic | 
7 | CCCCN1CCC(CNC(=O)c2cc3[nH]ccc3cc2Cl)C1 (stereo not given) | Non-Toxic | Kd [2]: 16 µM; EC50 [3]: 28 µM
8 | O=C(NCC1CCN(Cc2ccccc2)CC1)c1cc2[nH]ccc2cc1Cl | Non-Toxic | 
9 | O=C(NCc1ccc2cc[nH]c2c1)c1cc2[nH]ccc2cc1Cl | Non-Toxic | 
10 | NC1CCC(CC2CCC(N)CC2)CC1 (stereo not given) | Non-Toxic | 
11 | CCN(CC)C1CCC(N)CC1 (stereo not given) | Non-Toxic | 
12 | CCN(CC)CC1CCCCC1N (stereo not given) | Toxic | 
13 | O=C(NCCNC1CCCCC1)c1cc2[nH]ccc2cc1Cl | Non-Toxic | 
14 | C#CCOc1cccc(-c2ccc(NC(=O)C3=C(C(=O)O)CCC3)c(F)c2)c1 |  | Emax (HEK293T [4]): 177%; Emax (HEK293T [5]): 134%
15 | NC1CCC(CC2CCC(NC(=O)c3cc4[nH]ccc4cc3Cl)CC2)CC1 (stereo not given) | Toxic | 
16 | CN(C)CCOc1ccc(Cl)cc1N | Non-Toxic | 
17 | O=C(NCCc1c[nH]c2ccc(F)cc12)c1cc2[nH]ccc2cc1Cl | Toxic | 
18 | CN1CCC(Nc2ccccc2NC(=O)c2cc3[nH]ccc3cc2Cl)CC1 | Non-Toxic | 
19 | CCN(CC)C1CCC(NC(=O)c2cc3[nH]ccc3cc2Cl)CC1 (stereo not given) | Non-Toxic | Activity (HEK-293T [6]): Non-Toxic; Activity [7]: inactive
20 | NCC1CCN(Cc2ccccc2)CC1 | Non-Toxic | 
21 | CCN1CCN(c2ccc(Cl)cc2N)CC1 | Non-Toxic | 
22 | NCCC12CCCN1CCC2 | Non-Toxic | 
23 | CN(C)CCc1ccc(CNC(=O)c2cc3[nH]ccc3cc2Cl)cc1 | Non-Toxic | 
24 | CCN1CCN(c2ccc(Cl)cc2NC(=O)c2cc3[nH]ccc3cc2Cl)CC1 | Non-Toxic | 
25 | CC(C)CN1CCC(N)CC1 | Non-Toxic | 
26 | CN(C)Cc1ccccc1CNC(=O)c1cc2[nH]ccc2cc1Cl | Non-Toxic | 

Row | SMILES | Activity (HEK-293T [1]) | further results
27 | NCCNC1CCCCC1 | Non-Toxic | 
28 | CN1CCC(Nc2ccccc2N)CC1 | Toxic | 
29 | NCc1ccc2[nH]ncc2c1 | Non-Toxic | 
30 | CN(C)CCOc1ccc(Cl)cc1NC(=O)c1cc2c(ccn2C)cc1Cl |  | Kd [2]: 1 µM; EC50 [3]: 16 µM
31 | CC1CCN(CCCNC(=O)c2cc3[nH]ccc3cc2Cl)CC1 | Non-Toxic | Activity (HEK-293T [6]): Non-Toxic; Activity [7]: inactive
32 | Nc1cc(CNC(=O)c2cc3[nH]ccc3cc2Cl)cc(C(F)(F)F)c1 | Toxic | 
33 | CN(C)Cc1ccccc1CN | Non-Toxic | 
34 | NC(=O)CC1(NC(=O)c2cc3[nH]ccc3cc2Cl)CCCCC1 | Non-Toxic | 
35 | CN(C)CCc1ccc(CN)cc1 | Non-Toxic | 
36 | NC(=O)CC1(N)CCCCC1 | Non-Toxic | 
37 | Clc1ccc2[nH]ccc2c1 |  | Activity [8]: Dose-Dependent Effect; Activity [9]: Dose-Dependent Effect; Activity [10]: Dose-Dependent Effect; EC50 [3]: 40 µM; Activity [11]: Dose-Dependent Effect
38 | NCCN1CCC2CCCCC2C1 (stereo not given) | Non-Toxic | 
39 | CC(C)N1CCC(N)CC1 | Non-Toxic | 
40 | CN1CCC(CN)(c2ccccc2)CC1 | Non-Toxic | 
41 | CN(C)C(CNC(=O)c1cc2[nH]ccc2cc1Cl)c1ccc(F)cc1 (stereo not given) | Non-Toxic | 
42 | CC(C)N1CCC(NC(=O)c2cc3[nH]ccc3cc2Cl)CC1 | Non-Toxic | Activity (HEK-293T [6]): Non-Toxic; Activity [7]: inactive
43 | CC(C)CN1CCC(NC(=O)c2cc3[nH]ccc3cc2Cl)CC1 | Non-Toxic | 
44 | CN(C)C(CN)c1ccc(F)cc1 (stereo not given) | Non-Toxic | 
45 | CN(C)CCOc1ccc(Cl)cc1NC(=O)c1cc2[nH]ccc2cc1Cl | Non-Toxic | Stability [12]: Stable; Activity (HEK-293T [6]): Non-Toxic
46 | O=C(NCCN1CCC2CCCCC2C1)c1cc2[nH]ccc2cc1Cl (stereo not given) | Non-Toxic | Activity (HEK-293T [6]): Non-Toxic; Kd [2]: 3.2 µM; EC50 [3]: 12 µM
47 | CCCCN1CCC(CN)C1 (stereo not given) | Non-Toxic | 
48 | O=C(NCc1ccc2[nH]ncc2c1)c1cc2[nH]ccc2cc1Cl | Toxic | 
49 | CCN(CC)CC1CCCCC1NC(=O)c1cc2[nH]ccc2cc1Cl (stereo not given) | Non-Toxic | 
50 | Nc1ccccc1NCCCn1ccnc1 | Non-Toxic | 
51 | CC1CCN(CCCN)CC1 | Non-Toxic | 
